{"source": "ChEMBL document CHEMBL1914423", "about": "“New imidazo[2,1-b]thiazole derivatives: synthesis, in vitro anticancer evaluation, and in silico studies” (Eur J Med Chem, 2011)", "key": {"UACC-257": {"test_system": "UACC-257", "experiment": "Antiproliferative activity against human UACC257 cells after 48 hrs by MTT assay", "assay_type": "functional, cell-based", "details": "UACC-257, 48 h"}, "SK-MEL-5": {"test_system": "SK-MEL-5", "experiment": "Antiproliferative activity against human SK-MEL-5 cells after 48 hrs by MTT assay", "assay_type": "functional, cell-based", "details": "SK-MEL-5, 48 h"}, "M14": {"test_system": "M14", "experiment": "Antiproliferative activity against human M14 cells after 48 hrs by MTT assay", "assay_type": "functional, cell-based", "details": "M14, 48 h"}, "MDA-MB-435": {"test_system": "MDA-MB-435", "experiment": "Antiproliferative activity against human MDA-MB-435 cells after 48 hrs by MTT assay", "assay_type": "functional, cell-based", "details": "MDA-MB-435, 48 h"}, "SK-MEL-28": {"test_system": "SK-MEL-28", "experiment": "Antiproliferative activity against human SK-MEL-28 cells after 48 hrs by MTT assay", "assay_type": "functional, cell-based", "details": "SK-MEL-28, 48 h"}, "UACC-62": {"test_system": "UACC-62", "experiment": "Antiproliferative activity against human UACC62 cells after 48 hrs by MTT assay", "assay_type": "functional, cell-based", "details": "UACC-62, 48 h"}, "SK-MEL-2": {"test_system": "SK-MEL-2", "experiment": "Antiproliferative activity against human SK-MEL-2 cells after 48 hrs by MTT assay", "assay_type": "functional, cell-based", "details": "SK-MEL-2, 48 h"}, "786-0": {"test_system": "786-0", "experiment": "Anticancer activity against human 786-0 cells after 48 hrs by SRB assay", "assay_type": "functional", "details": "786-0, 48 h", "outline": "(§1)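 NCI five-dose screen. Cells in RPMI 1640 with 5% FBS and 2 mM L-glutamine, seeded at 5000–40,000 cells/well according to doubling time, then pre-incubated 24 h at 37 °C in 5% CO2. Drugs dissolved in DMSO, five concentrations by 10-fold or 1/2-log dilution. Cells fixed with TCA, SRB-stained, A515 read. IC50 solved from [(Ti−Tz)/(C−Tz)]×100 = 50.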"}, "SK-OV-3": {"test_system": "SK-OV-3", "experiment": "Anticancer activity against human SKOV3 cells after 48 hrs by SRB assay", "assay_type": "functional", "details": "SK-OV-3, 48 h"}, "BT-549": {"test_system": "BT-549", "experiment": "Anticancer activity against human BT549 cells after 48 hrs by SRB assay", "assay_type": "functional", "details": "BT-549, 48 h", "outline": "as §1"}, "[1]": {"details": "read-out: LC50 (the source's name)"}}}
{"smiles": "O=C(NCCNc1nccc(-c2c(-c3cccc(O)c3)nc3sccn23)n1)c1ccccc1", "values": [{"measurement": "IC50", "setting": "UACC-257", "result": 0.489, "unit": "µM"}, {"measurement": "IC50", "setting": "SK-MEL-5", "result": 4.15, "unit": "µM"}, {"measurement": "IC50", "setting": "M14", "result": 0.434, "unit": "µM"}, {"measurement": "IC50", "setting": "MDA-MB-435", "result": 0.578, "unit": "µM"}, {"measurement": "IC50", "setting": "SK-MEL-28", "result": 0.336, "unit": "µM"}, {"measurement": "IC50", "setting": "UACC-62", "result": 0.211, "unit": "µM"}, {"measurement": "IC50", "setting": "SK-MEL-2", "result": 2.94, "unit": "µM"}]}
{"smiles": "O=C(NCCNc1nccc(-c2c(-c3cccc(O)c3)nc3sccn23)n1)c1ccccc1O", "values": [{"measurement": "IC50", "setting": "UACC-257", "result": 0.651, "unit": "µM"}, {"measurement": "IC50", "setting": "SK-MEL-5", "result": 1.22, "unit": "µM"}, {"measurement": "IC50", "setting": "M14", "result": 0.335, "unit": "µM"}, {"measurement": "IC50", "setting": "MDA-MB-435", "result": 0.433, "unit": "µM"}, {"measurement": "GI50", "setting": "786-0", "result": 6.25, "unit": "µM"}, {"measurement": "TGI", "setting": "786-0", "result": 43.1, "unit": "µM"}, {"measurement": "CC50", "setting": "786-0; [1]", "result": "> 100", "unit": "µM"}, {"measurement": "IC50", "setting": "SK-MEL-28", "result": 0.683, "unit": "µM"}, {"measurement": "IC50", "setting": "UACC-62", "result": 0.161, "unit": "µM"}, {"measurement": "GI50", "setting": "SK-OV-3", "result": 4.31, "unit": "µM"}, {"measurement": "TGI", "setting": "SK-OV-3", "result": 39.7, "unit": "µM"}, {"measurement": "CC50", "setting": "SK-OV-3; [1]", "result": "> 100", "unit": "µM"}, {"measurement": "GI50", "setting": "BT-549", "result": 4.74, "unit": "µM"}, {"measurement": "TGI", "setting": "BT-549", "result": 34.9, "unit": "µM"}, {"measurement": "CC50", "setting": "BT-549; [1]", "result": "> 100", "unit": "µM"}]}
